Results reported in ChEMBL document CHEMBL1123499, “Synthesis, saludiuretic, and antihypertensive activity of 6,7-disubstituted 1(2H)- and 3,4-dihydro-1(2H)-phthalazinones” (1986).

Key:
Rattus norvegicus [1] = species: Rattus norvegicus; assay: Saluretic activity in rats after 0-5 hours, as ratio of Na+/K+ ion concentration in urine; format: functional
How it was run: (§1)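 Male Sabra rats (170-200 g), fasted 18 h, dosed orally 50 mg/kg in saline at 25 mL/kg, eight per compound, two per metabolic cage, no food or water. Urine collected 5 and 24 h after dosing and centrifuged. Chloride titrated with Hg(NO3)2/diphenylcarbazone after HNO3 acidification; Na+ and K+ by atomic absorption.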

Rattus norvegicus [2] = species: Rattus norvegicus; assay: Saluretic activity in rats after 0-5 hours, as potassium ion concentration in urine; format: functional; how it was run: as §1
Rattus norvegicus [3] = species: Rattus norvegicus; assay: Saluretic activity in rats after 5-24 hours, as ratio of Na+/K+ ion concentration in urine; format: functional; how it was run: as §1
Rattus norvegicus [4] = species: Rattus norvegicus; assay: Saluretic activity in rats after 5-24 hours, as potassium ion concentration in urine; format: functional; how it was run: as §1
Rattus norvegicus [5] = species: Rattus norvegicus; assay: Saluretic activity in rats after 0-24 hours, as sodium ion concentration in urine; format: functional; how it was run: as §1
Rattus norvegicus [6] = species: Rattus norvegicus; assay: Diuretic activity in rats at time intervals of 0-24 hours; format: functional, Urine
How it was run: (§2)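 Male Sabra rats (170-200 g), starved 18 h, given 50 mg/kg by stomach tube in saline (25 mL/kg load), eight per compound, saline and furosemide controls run alongside. Held two per metabolic cage at 22 °C without food or water. Urine volume measured at 5 and 24 h collections.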

Rattus norvegicus [7] = species: Rattus norvegicus; assay: Saluretic activity in rats after 0-24 hours, as chloride ion concentration in urine; format: functional; how it was run: as §1
Rattus norvegicus [8] = species: Rattus norvegicus; assay: Diuretic activity in rats at time intervals of 5-24 hours; format: functional, Urine; how it was run: as §2
Rattus norvegicus [9] = species: Rattus norvegicus; assay: Diuretic activity in rats at time intervals of 0-5 hours; format: functional, Urine; how it was run: as §2
Rattus norvegicus [10] = species: Rattus norvegicus; assay: Saluretic activity in rats after 0-5 hours, as chloride ion concentration in urine; format: functional; how it was run: as §1
Rattus norvegicus [11] = species: Rattus norvegicus; assay: Saluretic activity in rats after 0-24 hours, as potassium ion concentration in urine; format: functional; how it was run: as §1
Rattus norvegicus [12] = species: Rattus norvegicus; assay: Saluretic activity in rats after 0-24 hours, as ratio of Na+/K+ ion concentration in urine; format: functional; how it was run: as §1
Rattus norvegicus [13] = species: Rattus norvegicus; assay: Saluretic activity in rats after 0-5 hours, as sodium ion concentration in urine; format: functional; how it was run: as §1
Rattus norvegicus [14] = species: Rattus norvegicus; assay: Saluretic activity in rats after 5-24 hours, as sodium ion concentration in urine; format: functional; how it was run: as §1
Rattus norvegicus [15] = species: Rattus norvegicus; assay: Saluretic activity in rats after 5-24 hours, as chloride ion concentration in urine; format: functional; how it was run: as §1
Rattus norvegicus [16] = species: Rattus norvegicus; assay: Compound was tested for antihypertensive activity in rat after 24 hr postdose; format: functional
How it was run: (§3)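 DOCA/saline hypertensive Sprague-Dawley rats (250-350 g), six per group, given 10 mg/kg doca s.c. daily with saline until systolic BP reached 170 mmHg (usually 3-4 weeks). Oral 25 mg/kg in 5 mL/kg 1% methylcellulose. Systolic BP by tail-cuff before and 1, 4, 24 h after; drop reported as mean ± SD.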

Rattus norvegicus [17] = species: Rattus norvegicus; assay: Compound was tested for antihypertensive activity in rat after 1 hr postdose; format: functional; how it was run: as §3
Rattus norvegicus [18] = species: Rattus norvegicus; assay: Compound was tested for antihypertensive activity in rat after 4 hr postdose; format: functional; how it was run: as §3

SMILES | Ratio (Rattus norvegicus [1]) | Saluretic activity (Rattus norvegicus [2]) | Ratio (Rattus norvegicus [3]) | Saluretic activity (Rattus norvegicus [4]) | Saluretic activity (Rattus norvegicus [5]) | Diuretic activity (Rattus norvegicus [6]) | Saluretic activity (Rattus norvegicus [7]) | Diuretic activity (Rattus norvegicus [8]) | Diuretic activity (Rattus norvegicus [9]) | Saluretic activity (Rattus norvegicus [10]) | Saluretic activity (Rattus norvegicus [11]) | Ratio (Rattus norvegicus [12]) | Saluretic activity (Rattus norvegicus [13]) | Saluretic activity (Rattus norvegicus [14]) | Saluretic activity (Rattus norvegicus [15]) | Decrease in blood pressure (Rattus norvegicus [16]) | Decrease in blood pressure (Rattus norvegicus [17]) | Decrease in blood pressure (Rattus norvegicus [18])
Cn1ncc2cc(S(N)(=O)=O)c(Sc3ccccc3)cc2c1=O | 1.7 | 1.2 m equiv kg-1 | 1.92 | 3.42 m equiv kg-1 | 8.6 m equiv kg-1 | 5.9 mL | 8.31 m equiv kg-1 | 3.8 mL | 2.1 mL | 2.33 m equiv kg-1 | 4.62 m equiv kg-1 | 1.86 | 2.05 m equiv kg-1 | 6.55 m equiv kg-1 | 5.98 m equiv kg-1 | – | – | –
NS(=O)(=O)c1cc2c(cc1Cl)CNN(Cc1ccccc1)C2=O | 2.65 | 2.61 m equiv kg-1 | 1.36 | 4.18 m equiv kg-1 | 12.6 m equiv kg-1 | 13.2 mL | 13.69 m equiv kg-1 | 6.6 mL | 6.6 mL | 8.69 m equiv kg-1 | 6.79 m equiv kg-1 | 1.86 | 6.9 m equiv kg-1 | 5.7 m equiv kg-1 | 5 m equiv kg-1 | – | – | –
CN1NCc2cc(S(N)(=O)=O)c(Cl)cc2C1=O | 1.78 | 1.35 m equiv kg-1 | 1.64 | 3 m equiv kg-1 | 7.35 m equiv kg-1 | 6.1 mL | 8.05 m equiv kg-1 | 3.4 mL | 2.7 mL | 2.76 m equiv kg-1 | 4.35 m equiv kg-1 | 1.69 | 2.41 m equiv kg-1 | 4.94 m equiv kg-1 | 5.29 m equiv kg-1 | – | – | –
NS(=O)(=O)c1cc2c(cc1Cl)C(=O)N(c1cccc(C(F)(F)F)c1)NC2 | 1.82 | 0.69 m equiv kg-1 | 1.46 | 3.84 m equiv kg-1 | 6.86 m equiv kg-1 | 6.1 mL | 8.73 m equiv kg-1 | 4.5 mL | 1.6 mL | 2.07 m equiv kg-1 | 4.53 m equiv kg-1 | 1.51 | 1.26 m equiv kg-1 | 5.6 m equiv kg-1 | 6.66 m equiv kg-1 | – | – | –
NS(=O)(=O)c1cc2cnnc(O)c2cc1Cl | 2.44 | 2.51 m equiv kg-1 | 1.35 | 3.19 m equiv kg-1 | 10.44 m equiv kg-1 | 8.8 mL | 9.12 m equiv kg-1 | 3.2 mL | 5.6 mL | 4.1 m equiv kg-1 | 5.7 m equiv kg-1 | 1.83 | 6.14 m equiv kg-1 | 4.3 m equiv kg-1 | 5.02 m equiv kg-1 | – | – | –
NS(=O)(=O)c1cc2cnn(-c3cccc(C(F)(F)F)c3)c(=O)c2cc1Cl | 1.66 | 0.49 m equiv kg-1 | 1.41 | 4.67 m equiv kg-1 | 7.41 m equiv kg-1 | 4.9 mL | – | 4 mL | 0.9 mL | – | 5.16 m equiv kg-1 | 1.44 | 0.82 m equiv kg-1 | – | – | 27.7 mmHg | 35.6 mmHg | 54 mmHg
NS(=O)(=O)c1cc2c(O)nncc2cc1Sc1ccccc1 | 2 | 1.45 m equiv kg-1 | 1.17 | 4.25 m equiv kg-1 | 7.87 m equiv kg-1 | 7.6 mL | 8.44 m equiv kg-1 | 4.7 mL | 2.9 mL | 3.97 m equiv kg-1 | 5.7 m equiv kg-1 | 1.38 | 2.9 m equiv kg-1 | 4.97 m equiv kg-1 | 4.47 m equiv kg-1 | – | – | –
NS(=O)(=O)c1cc2c(cc1Cl)N=CNS2(=O)=O [CHLOROTHIAZIDE] | 2.06 | 3.75 m equiv kg-1 | 1.21 | 4.14 m equiv kg-1 | 12.77 m equiv kg-1 | 11.9 mL | 13.55 m equiv kg-1 | 4.7 mL | 7.2 mL | 8.8 m equiv kg-1 | 7.89 m equiv kg-1 | 1.62 | 7.74 m equiv kg-1 | 5.03 m equiv kg-1 | 4.75 m equiv kg-1 | – | – | –
